Data from ChEMBL document CHEMBL3808288, “Identification and in Vivo Evaluation of Liver X Receptor β-Selective Agonists for the Potential Treatment of Alzheimer's Disease” (J Med Chem, 2016).
Calls of active or inactive are those of the source. No cut-off for these calls is given here.

Experiments:
[1] = Cmax in rhesus monkey at 20 mg/kg, po administered for 2 weeks; assay type: ADME, organism-based, Macaca mulatta; parameters: dose 20 mg/kg, route oral; conditions: in vivo
Method in brief: (§1)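 Cmax was estimated across a 2-week once-daily oral dosing study in rhesus monkeys.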

Rhesus monkey [2] = test: Increase in LDL cholesterol level in rhesus monkey at 10 to 20 mg/kg, po qd for 2 weeks; assay type: ADME, organism-based, Macaca mulatta; conditions: in vivo, 336 h
Method in brief: (§2)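 Rhesus monkeys were dosed orally once daily for 2 weeks. LDL and HDL cholesterol were measured in serum at trough after the last dose and compared with baseline serum samples taken before dosing.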

[3] = Oral bioavailability in rhesus monkey; assay type: ADME, organism-based, Macaca mulatta; conditions: in vivo
P-gp [4] = test: Efflux ratio in MDCK cells expressing rat P-gp assessed as ratio of permeability across basolateral to apical side over apical to basolateral side; assay type: ADME, cell-based, Canis lupus familiaris; conditions: dog, MDCK-MDR1
Mus musculus [5] = test: Toxicity in Tg2576 transgenic mouse assessed as change in liver triglyceride level at 50 mg/kg, sc dosed for 3 weeks; assay type: organism-based; conditions: in vivo, 504 h
Method in brief: (§3)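 12-month-old Tg2576 mice were dosed subcutaneously for three weeks. Brain was assayed for ABCA1 protein, soluble apoE and DEA-soluble Aβ, and plasma and liver were assayed for triglycerides. Groups were compared with vehicle by ANOVA.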

Rattus norvegicus [6] = test: Toxicity in Wistar Han rat assessed as change in plasma triglyceride level at 100 mg/kg, sc dosed for 4 days […]; assay type: organism-based; conditions: in vivo, 96 h
[7] = Half life of compound in rat; assay type: ADME, organism-based; conditions: in vivo
[8] = Volume of distribution at steady state in rhesus monkey; assay type: ADME, organism-based, Macaca mulatta; conditions: in vivo, read-out: Vdss
Mus musculus [9] = test: Activation of LXR in Tg2576 transgenic mouse assessed increase in brain ABCA1 level at 50 mg/kg, sc dosed for 3 weeks by western blotting method; assay type: functional, organism-based; method in brief: as §3
[10] = Clearance in rat; assay type: ADME, organism-based; conditions: in vivo
[11] = Protein binding in rat plasma; assay type: ADME, cell-free; conditions: read-out: PPB (converted)
Mus musculus [12] = test: Reversal of hyperlocomotary behavior in Tg2576 transgenic mouse at 50 mg/kg, sc administered as single dose 4 hrs before test by open field test; assay type: functional, organism-based
Method in brief: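 A single subcutaneous dose was given 4 h before the open-field locomotor test.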

[13] = target: T1, Oxysterols receptor LXR-beta (Homo sapiens) (UniProt P55055); test: Agonist activity at GST-tagged LXRbeta-LBD (unknown origin) by LanthaScreen TR-FRET liver X receptor coactivator assay relative to T1317
T1 sequence (whole entry): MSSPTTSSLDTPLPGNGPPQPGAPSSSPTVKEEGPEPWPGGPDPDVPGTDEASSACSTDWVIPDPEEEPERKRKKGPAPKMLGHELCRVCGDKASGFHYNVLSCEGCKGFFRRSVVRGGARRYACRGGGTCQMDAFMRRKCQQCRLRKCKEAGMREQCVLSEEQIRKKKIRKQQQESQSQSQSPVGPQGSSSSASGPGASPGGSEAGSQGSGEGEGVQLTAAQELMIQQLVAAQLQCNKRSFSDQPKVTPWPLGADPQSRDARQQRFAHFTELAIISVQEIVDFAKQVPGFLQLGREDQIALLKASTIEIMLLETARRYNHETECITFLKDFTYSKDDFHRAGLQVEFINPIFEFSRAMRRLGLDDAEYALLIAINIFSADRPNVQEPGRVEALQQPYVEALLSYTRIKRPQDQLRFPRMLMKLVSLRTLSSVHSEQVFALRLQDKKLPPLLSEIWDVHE
Method in brief: (§4)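 Cofactor recruitment assay using the ligand binding domains of LXRβ or LXRα. The read-out was EC50 and Emax, with Emax relative to a full agonist control.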

Mus musculus [14] = test: Toxicity in wild-type mouse assessed as effect on locomotary behavior at 50 mg/kg, sc dosed for 16 days mins by open field test; assay type: organism-based; conditions: in vivo, 384 h
Method in brief: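 Wild-type mice were part of a three-week subcutaneous dosing study that also included Tg2576 transgenic mice. Locomotor activity was scored in an open-field arena after 16 days of dosing.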

Rhesus monkey [15] = test: Increase in apoE level in CSF of rhesus monkey at 10 and 20 mg/kg, po administered for 2 weeks by apoE ELISA relative to control; assay type: functional, Macaca mulatta
Method in brief: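 Rhesus monkeys were dosed orally once daily for 2 weeks after randomisation on baseline lipids, liver enzymes and liver fat. CSF was taken by lumbar puncture at baseline and at trough after the last dose, and apoE was measured against baseline.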

P-gp [16] = test: Efflux ratio in MDCK cells expressing human P-gp assessed as ratio of permeability across basolateral to apical side over apical to basolateral side; assay type: ADME, cell-based, Canis lupus familiaris; conditions: dog, MDCK-MDR1
Rhesus monkey [17] = test: Increase in lipid level in liver of rhesus monkey at 10 to 20 mg/kg, po qd for 2 weeks; assay type: ADME, organism-based, Macaca mulatta; conditions: in vivo, 336 h
Rhesus monkey [18] = test: Increase in hepatic fat content in rhesus monkey at 10 and 20 mg/kg, po qd for 2 weeks by magnetic resonance spectroscopic imaging method relative to vehicle control; assay type: ADME, organism-based, Macaca mulatta; conditions: in vivo, 336 h
Rhesus monkey [19] = test: Increase in lipid level in serum of rhesus monkey at 10 to 20 mg/kg, po qd for 2 weeks; assay type: ADME, organism-based, Macaca mulatta; conditions: in vivo, 336 h
Rhesus monkey [20] = test: Increase in amyloid beta40 in CSF of rhesus monkey at 20 mg/kg, po administered for 2 weeks; assay type: functional, Macaca mulatta
[21] = Half life of compound in rhesus monkey; assay type: ADME, organism-based, Macaca mulatta; conditions: in vivo
Rhesus monkey [22] = test: Increase in amyloid beta42 in CSF of rhesus monkey at 20 mg/kg, po administered for 2 weeks; assay type: functional, Macaca mulatta
[23] = Cmax in rhesus monkey at 10 mg/kg, po administered for 2 weeks; assay type: ADME, organism-based, Macaca mulatta; parameters: dose 10 mg/kg, route oral; conditions: in vivo; method in brief: as §1
[24] = target: T2, Oxysterols receptor LXR-alpha (Homo sapiens) (UniProt Q13133); test: Agonist activity at GST-tagged LXRalpha-LBD (unknown origin) by LanthaScreen TR-FRET liver X receptor coactivator assay T1317; method in brief: as §4
T2 sequence (whole entry): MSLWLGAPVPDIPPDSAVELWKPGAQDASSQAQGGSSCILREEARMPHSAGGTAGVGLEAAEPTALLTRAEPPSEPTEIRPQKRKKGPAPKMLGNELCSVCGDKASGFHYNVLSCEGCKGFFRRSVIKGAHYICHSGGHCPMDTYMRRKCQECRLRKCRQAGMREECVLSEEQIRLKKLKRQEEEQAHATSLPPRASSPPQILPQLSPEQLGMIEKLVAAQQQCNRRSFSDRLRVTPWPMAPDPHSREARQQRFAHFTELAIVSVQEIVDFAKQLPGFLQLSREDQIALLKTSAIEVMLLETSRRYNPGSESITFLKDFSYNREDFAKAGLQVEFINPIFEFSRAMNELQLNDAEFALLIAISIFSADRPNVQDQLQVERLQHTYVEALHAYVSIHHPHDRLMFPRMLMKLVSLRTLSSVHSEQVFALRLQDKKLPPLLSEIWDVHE

[25] = target: T3, Oxysterols receptor LXR-beta (Homo sapiens, UniProt P55055); test: Agonist activity at GST-tagged LXRbeta-LBD (unknown origin) by LanthaScreen TR-FRET liver X receptor coactivator assay; method in brief: as §4
T3 sequence (P55055 whole entry): T1 sequence (whole entry)

Rattus norvegicus [26] = test: Toxicity in Wistar Han rat assessed as change in liver triglyceride level at 100 mg/kg, sc dosed for 4 days […]; assay type: organism-based; conditions: in vivo, 96 h
[27] = Clearance in rhesus monkey; assay type: ADME, organism-based, Macaca mulatta; conditions: in vivo
Rhesus monkey [28] = test: Decrease in ratio of HDL to LDL level in rhesus monkey plasma at 10 to 20 mg/kg, po qd for 2 weeks; assay type: ADME, organism-based, Macaca mulatta; conditions: in vivo, 336 h; method in brief: as §2
Mus musculus [29] = test: Activation of LXR in Tg2576 transgenic mouse assessed decrease in DEA-soluble amyloid-beta level in brain at 50 mg/kg, sc dosed for 3 weeks; assay type: functional; conditions: 504 h; method in brief: as §3

CC(C)[C@@](O)(C(=O)N1CCC(C2CCN(c3ccc(C(=O)N(C)C)c(Cl)c3)CC2)CC1)C(F)(F)F
Cmax [1]: 18 µM | Activity (Rhesus monkey [2]): Toxic | bioavailability [3]: 77% | efflux ratio (P-gp [4]): 0.8 | Activity (Mus musculus [5]): Non-toxic | Activity (Rattus norvegicus [6]): Non-toxic | half-life [7]: 2.9 h | Vd [8]: 2.7 L/kg | Activity (Mus musculus [9]): Active | clearance [10]: 87 mL/min/kg | fraction unbound [11]: 0.018 | Activity (Mus musculus [12]): inactive | Emax [13]: 103% | Activity (Mus musculus [14]): Non-toxic | fold change (FC) (Rhesus monkey [15]): 3 | efflux ratio (P-gp [16]): 0.6 | Activity (Rhesus monkey [17]): Non-toxic | Activity (Rhesus monkey [18]): Non-toxic | Activity (Rhesus monkey [19]): Non-toxic | Activity (Rhesus monkey [20]): 25% | half-life [21]: 2 h | Activity (Rhesus monkey [22]): 25% | Cmax [23]: 1 µM | Emax [24]: 49% | EC50 [25]: 30 nM | Activity (Rattus norvegicus [26]): Non-toxic | clearance [27]: 18 mL/min/kg | Activity (Rhesus monkey [28]): Toxic | inhibition in vivo at 50 mg/kg (Mus musculus [29]): 28%
